In test [1] the target is Tyrosine-protein kinase ABL2 (Homo sapiens, UniProt P42684). The experiment in a line: Inhibition of ARG Lys1 labeling site in human Huh-7 cell lysate at 1 uM by KiNativ Profiling analysis relative to control. The class given is subcellular.
Test [2] has as its target T1, NUAK family SNF1-like kinase 2 (Homo sapiens) (UniProt Q9H093).
T1 sequence (whole entry): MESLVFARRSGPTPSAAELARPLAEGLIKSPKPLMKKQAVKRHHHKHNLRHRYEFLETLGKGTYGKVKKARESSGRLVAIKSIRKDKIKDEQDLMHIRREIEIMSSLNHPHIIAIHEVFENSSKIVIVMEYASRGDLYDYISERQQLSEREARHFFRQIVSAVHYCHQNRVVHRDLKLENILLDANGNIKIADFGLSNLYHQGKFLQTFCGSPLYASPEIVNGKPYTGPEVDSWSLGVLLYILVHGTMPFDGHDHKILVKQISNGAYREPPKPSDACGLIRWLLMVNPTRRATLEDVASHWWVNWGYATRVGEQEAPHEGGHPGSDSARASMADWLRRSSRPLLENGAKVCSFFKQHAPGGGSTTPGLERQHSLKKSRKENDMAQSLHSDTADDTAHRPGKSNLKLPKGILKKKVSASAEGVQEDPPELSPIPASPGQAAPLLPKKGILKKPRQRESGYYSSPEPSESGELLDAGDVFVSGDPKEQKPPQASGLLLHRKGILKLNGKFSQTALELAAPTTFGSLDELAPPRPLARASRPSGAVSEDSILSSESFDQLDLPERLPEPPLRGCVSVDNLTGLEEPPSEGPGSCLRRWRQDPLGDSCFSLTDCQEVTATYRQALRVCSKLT
The experiment in a line: Inhibition of NuaK2 Lys1 labeling site in human A-375 cells at 0.5 uM by KiNativ Profiling analysis relative to control. Format: cell-based.

The target in test [3] is Ribosomal protein S6 kinase alpha-2 (Homo sapiens) (UniProt Q15349). The experiment in a line: Inhibition of RSK3 Protein Kinase Domain in human A-375 cells at 5 uM by KiNativ Profiling analysis relative to control. The class given is cell-based. Put shortly:
(§1)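 Live A375 melanoma cells treated with compound at 5 or 0.5 μM, then lysed. Lysate kinases were labeled with a lysine-reactive ATP or ADP-biotin probe. Inhibition was read as protection of labeling sites from the probe.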

The target of test [4] is 3-phosphoinositide-dependent protein kinase 1 (Homo sapiens) (UniProt O15530). Briefly: Inhibition of PDK1 Protein Kinase Domain in human A-375 cells at 0.5 uM by KiNativ Profiling analysis relative to control.
For test [5], the target named is Serine/threonine-protein kinase 10 (Homo sapiens) (UniProt O94804). The experiment in a line: Inhibition of LOK Lys1 labeling site harbouring NKETGALAAAKVIETK in human A-375 cells at 0.5 uM by KiNativ Profiling analysis relative to control. The class given is cell-based.
Test [6] addresses Cyclin-dependent kinase 18 (Homo sapiens) (UniProt Q07002). Briefly: Inhibition of PCTAIRE3 Lys1 labeling site harbouring SKLTENLVALKEIRLEHEEGAPCTAIR in human A-375 cells at 5 uM by KiNativ Profiling analysis relative to control. Format: cell-based. Put shortly:
(§2)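 Live A375 melanoma cells were treated with compound at 5 or 0.5 μM, then lysed. Lysates were labeled with a lysine-reactive ATP or ADP-biotin probe. Read-out was the compound's protection of kinase labeling sites from probe labeling (KiNativ).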

Test [7] addresses Ribosomal protein S6 kinase alpha-1 (Homo sapiens) (UniProt Q15418). Briefly: Inhibition of RSK1 domain2 Lys2 labeling site in human A-375 cells at 5 uM by KiNativ Profiling analysis relative to control. The class given is cell-based. A digest of the protocol: as §1
The target of test [8] is Mitogen-activated protein kinase kinase kinase 20 (Homo sapiens, UniProt Q9NYL2). The experiment in a line: Inhibition of ZAK (unknown origin) Lys1 labeling site by KiNativ Profiling analysis.
For test [9], the target named is T2, Interleukin-1 receptor-associated kinase 4 (Homo sapiens) (UniProt Q9NWZ3).
T2 sequence (whole entry): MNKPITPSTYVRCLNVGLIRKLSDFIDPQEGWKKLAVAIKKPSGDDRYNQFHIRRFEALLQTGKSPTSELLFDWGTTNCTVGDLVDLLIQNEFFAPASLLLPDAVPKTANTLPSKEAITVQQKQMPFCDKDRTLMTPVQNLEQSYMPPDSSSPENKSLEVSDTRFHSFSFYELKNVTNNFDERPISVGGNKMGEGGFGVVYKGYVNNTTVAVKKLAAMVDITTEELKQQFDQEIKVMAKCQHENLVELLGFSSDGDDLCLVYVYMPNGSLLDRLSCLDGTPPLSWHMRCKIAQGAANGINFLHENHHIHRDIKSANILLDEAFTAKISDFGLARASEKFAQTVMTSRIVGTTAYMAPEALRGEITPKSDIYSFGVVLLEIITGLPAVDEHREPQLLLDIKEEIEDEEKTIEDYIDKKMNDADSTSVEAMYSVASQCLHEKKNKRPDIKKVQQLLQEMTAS
The experiment in a line: Inhibition of IRAK4 Lys2 labeling site in human A-375 cells at 5 uM by KiNativ Profiling analysis relative to control. Format: cell-based. Put shortly: as §2

Test [10] has as its target T3, Mixed lineage kinase domain-like protein (Homo sapiens) (UniProt Q8NB16).
T3 sequence (whole entry): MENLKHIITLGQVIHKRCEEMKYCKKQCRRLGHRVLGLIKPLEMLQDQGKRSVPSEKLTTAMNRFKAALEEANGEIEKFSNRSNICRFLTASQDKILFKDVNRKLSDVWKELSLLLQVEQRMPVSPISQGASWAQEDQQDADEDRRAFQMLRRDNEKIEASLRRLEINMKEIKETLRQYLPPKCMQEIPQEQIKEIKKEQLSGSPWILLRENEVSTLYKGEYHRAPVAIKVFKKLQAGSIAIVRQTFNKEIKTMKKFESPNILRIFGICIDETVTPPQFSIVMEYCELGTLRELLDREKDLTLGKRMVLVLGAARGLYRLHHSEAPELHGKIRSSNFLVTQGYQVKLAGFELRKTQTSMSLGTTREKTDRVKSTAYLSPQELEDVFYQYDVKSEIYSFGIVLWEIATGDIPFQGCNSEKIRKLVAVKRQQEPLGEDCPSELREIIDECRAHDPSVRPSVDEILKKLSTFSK
The experiment in a line: Inhibition of MLKL Lys1 labeling site in human A-375 cells at 0.05 uM by KiNativ Profiling analysis relative to control. The class given is cell-based.

Test [11] deals with Dual specificity mitogen-activated protein kinase kinase 1 (Homo sapiens) (UniProt Q02750). Briefly: Inhibition of MAP2K1 Lys2 labeling site harbouring DVKPSNILVNSR in human A-375 cells at 0.5 uM by KiNativ Profiling analysis relative to control. The class given is cell-based.
Test [12] has as its target Ribosomal protein S6 kinase alpha-1 (Homo sapiens) (UniProt Q15418). The experiment in a line: Inhibition of RSK1 domain1 Lys1 labeling site in human A-375 cells at 0.05 uM by KiNativ Profiling analysis relative to control. The class given is cell-based.

Experimental findings from ChEMBL document CHEMBL5696442, “Discovery of type II inhibitors of TGFβ-activated kinase 1 (TAK1) and mitogen-activated protein kinase kinase kinase kinase 2 (MAP4K2)” (J Med Chem, 2015) are described below.

Chain of Ribosomal protein S6 kinase alpha-1 (Homo sapiens) (Q15418 whole entry, the tested form may be a part): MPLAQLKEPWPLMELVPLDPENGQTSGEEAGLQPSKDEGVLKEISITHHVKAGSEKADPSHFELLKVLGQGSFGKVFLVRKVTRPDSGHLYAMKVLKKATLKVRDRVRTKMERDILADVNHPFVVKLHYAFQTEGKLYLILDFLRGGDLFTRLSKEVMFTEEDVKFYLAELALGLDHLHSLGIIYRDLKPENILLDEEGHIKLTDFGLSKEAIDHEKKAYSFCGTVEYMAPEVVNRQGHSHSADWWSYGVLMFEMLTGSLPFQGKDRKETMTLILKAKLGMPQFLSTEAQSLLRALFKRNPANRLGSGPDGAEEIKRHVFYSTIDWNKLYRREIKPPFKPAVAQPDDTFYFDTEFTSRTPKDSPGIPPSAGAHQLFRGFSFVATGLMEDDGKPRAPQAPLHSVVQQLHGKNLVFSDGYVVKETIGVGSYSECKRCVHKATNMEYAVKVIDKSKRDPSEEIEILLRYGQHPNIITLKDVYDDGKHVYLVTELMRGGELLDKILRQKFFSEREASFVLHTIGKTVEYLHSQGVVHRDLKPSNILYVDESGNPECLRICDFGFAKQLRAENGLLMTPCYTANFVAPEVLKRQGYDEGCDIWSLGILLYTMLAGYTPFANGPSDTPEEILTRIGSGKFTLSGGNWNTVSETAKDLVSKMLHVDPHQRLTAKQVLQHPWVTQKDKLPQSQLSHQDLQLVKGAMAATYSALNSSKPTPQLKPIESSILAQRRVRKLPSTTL
Chain of Mitogen-activated protein kinase kinase kinase 20 (Q9NYL2 whole entry): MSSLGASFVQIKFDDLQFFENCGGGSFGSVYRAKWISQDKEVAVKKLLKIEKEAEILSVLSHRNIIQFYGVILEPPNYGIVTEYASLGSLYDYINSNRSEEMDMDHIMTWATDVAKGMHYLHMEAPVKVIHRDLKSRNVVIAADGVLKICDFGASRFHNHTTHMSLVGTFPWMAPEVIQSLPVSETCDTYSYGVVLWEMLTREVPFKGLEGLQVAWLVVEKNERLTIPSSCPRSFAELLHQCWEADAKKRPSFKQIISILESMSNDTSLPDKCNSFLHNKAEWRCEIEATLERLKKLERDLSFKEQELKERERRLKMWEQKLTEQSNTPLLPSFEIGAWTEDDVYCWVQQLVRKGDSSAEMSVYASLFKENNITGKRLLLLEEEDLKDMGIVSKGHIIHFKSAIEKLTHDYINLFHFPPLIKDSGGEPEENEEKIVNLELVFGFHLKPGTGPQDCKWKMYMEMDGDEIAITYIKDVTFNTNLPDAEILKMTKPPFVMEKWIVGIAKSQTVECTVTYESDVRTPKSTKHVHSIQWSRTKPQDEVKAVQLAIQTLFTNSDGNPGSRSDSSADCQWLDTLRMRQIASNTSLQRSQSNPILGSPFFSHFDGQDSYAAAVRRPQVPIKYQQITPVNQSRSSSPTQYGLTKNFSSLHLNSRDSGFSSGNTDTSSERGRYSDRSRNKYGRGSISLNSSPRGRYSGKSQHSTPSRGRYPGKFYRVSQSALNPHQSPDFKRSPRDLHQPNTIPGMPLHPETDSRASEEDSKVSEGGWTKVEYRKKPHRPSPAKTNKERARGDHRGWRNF
Chain of Dual specificity mitogen-activated protein kinase kinase 1 (Homo sapiens) (Q02750 whole entry, the tested form may be a part): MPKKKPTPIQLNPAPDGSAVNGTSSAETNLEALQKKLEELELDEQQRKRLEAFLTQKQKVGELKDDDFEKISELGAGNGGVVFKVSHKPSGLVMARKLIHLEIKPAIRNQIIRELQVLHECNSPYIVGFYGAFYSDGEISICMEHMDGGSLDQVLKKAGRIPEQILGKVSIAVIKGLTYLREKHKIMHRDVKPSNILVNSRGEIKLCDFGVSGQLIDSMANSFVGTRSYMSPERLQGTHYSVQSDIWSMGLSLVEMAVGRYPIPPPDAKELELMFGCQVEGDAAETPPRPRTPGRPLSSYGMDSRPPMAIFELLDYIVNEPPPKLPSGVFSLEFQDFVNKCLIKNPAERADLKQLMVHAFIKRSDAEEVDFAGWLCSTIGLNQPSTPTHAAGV
Chain of 3-phosphoinositide-dependent protein kinase 1 (Homo sapiens) (O15530 whole entry, looked up, the tested form may be a part): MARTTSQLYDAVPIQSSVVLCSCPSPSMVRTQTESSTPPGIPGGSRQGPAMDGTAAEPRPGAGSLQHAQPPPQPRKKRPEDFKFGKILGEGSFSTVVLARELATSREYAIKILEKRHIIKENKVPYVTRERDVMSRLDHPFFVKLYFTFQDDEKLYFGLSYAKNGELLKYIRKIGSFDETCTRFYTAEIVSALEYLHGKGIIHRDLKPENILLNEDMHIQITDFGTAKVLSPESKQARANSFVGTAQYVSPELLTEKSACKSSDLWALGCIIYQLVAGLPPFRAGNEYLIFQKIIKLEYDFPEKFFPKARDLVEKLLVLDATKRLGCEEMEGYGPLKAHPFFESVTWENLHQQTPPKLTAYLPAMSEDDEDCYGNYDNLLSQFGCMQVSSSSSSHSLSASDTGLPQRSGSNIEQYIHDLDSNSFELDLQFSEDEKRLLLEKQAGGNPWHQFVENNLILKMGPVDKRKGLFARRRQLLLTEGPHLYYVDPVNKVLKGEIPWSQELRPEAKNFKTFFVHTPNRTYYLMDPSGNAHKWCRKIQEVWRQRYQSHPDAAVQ
Chain of Ribosomal protein S6 kinase alpha-2 (Homo sapiens) (Q15349 whole entry, the tested form may be a part): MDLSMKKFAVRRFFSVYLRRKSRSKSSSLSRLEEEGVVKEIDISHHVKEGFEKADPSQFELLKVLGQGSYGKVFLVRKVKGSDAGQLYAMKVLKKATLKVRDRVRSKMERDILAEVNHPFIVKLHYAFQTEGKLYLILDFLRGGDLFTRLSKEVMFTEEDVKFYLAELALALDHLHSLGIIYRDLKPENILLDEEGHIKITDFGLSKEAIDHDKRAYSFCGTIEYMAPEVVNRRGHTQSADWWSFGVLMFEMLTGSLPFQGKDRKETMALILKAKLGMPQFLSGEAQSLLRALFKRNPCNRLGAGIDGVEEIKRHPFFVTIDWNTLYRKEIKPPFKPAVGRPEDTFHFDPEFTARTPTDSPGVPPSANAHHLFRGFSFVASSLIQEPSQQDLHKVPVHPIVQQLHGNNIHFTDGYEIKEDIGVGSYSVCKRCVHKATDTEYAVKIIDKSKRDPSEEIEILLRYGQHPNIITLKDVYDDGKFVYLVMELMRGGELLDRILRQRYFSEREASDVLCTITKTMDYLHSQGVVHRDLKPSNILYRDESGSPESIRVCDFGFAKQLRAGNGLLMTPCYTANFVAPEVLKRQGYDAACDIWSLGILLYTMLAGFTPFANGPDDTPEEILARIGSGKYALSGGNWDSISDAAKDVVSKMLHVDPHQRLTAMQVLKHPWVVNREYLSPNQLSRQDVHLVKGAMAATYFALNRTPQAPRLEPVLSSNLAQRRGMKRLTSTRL
Chain of Cyclin-dependent kinase 18 (Homo sapiens) (Q07002 whole entry): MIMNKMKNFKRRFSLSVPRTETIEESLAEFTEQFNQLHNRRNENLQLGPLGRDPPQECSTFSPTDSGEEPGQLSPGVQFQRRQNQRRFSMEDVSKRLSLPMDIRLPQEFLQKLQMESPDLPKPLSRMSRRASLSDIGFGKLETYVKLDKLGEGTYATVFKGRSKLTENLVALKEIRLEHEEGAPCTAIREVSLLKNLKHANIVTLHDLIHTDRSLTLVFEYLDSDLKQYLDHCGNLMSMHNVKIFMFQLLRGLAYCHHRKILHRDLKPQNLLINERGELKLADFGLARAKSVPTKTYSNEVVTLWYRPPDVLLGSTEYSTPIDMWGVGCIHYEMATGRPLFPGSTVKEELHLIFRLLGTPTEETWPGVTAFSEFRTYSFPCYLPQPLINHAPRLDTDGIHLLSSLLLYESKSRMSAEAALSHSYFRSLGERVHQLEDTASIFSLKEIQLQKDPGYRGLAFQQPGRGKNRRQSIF
Chain of Serine/threonine-protein kinase 10 (Homo sapiens) (O94804 whole entry, looked up): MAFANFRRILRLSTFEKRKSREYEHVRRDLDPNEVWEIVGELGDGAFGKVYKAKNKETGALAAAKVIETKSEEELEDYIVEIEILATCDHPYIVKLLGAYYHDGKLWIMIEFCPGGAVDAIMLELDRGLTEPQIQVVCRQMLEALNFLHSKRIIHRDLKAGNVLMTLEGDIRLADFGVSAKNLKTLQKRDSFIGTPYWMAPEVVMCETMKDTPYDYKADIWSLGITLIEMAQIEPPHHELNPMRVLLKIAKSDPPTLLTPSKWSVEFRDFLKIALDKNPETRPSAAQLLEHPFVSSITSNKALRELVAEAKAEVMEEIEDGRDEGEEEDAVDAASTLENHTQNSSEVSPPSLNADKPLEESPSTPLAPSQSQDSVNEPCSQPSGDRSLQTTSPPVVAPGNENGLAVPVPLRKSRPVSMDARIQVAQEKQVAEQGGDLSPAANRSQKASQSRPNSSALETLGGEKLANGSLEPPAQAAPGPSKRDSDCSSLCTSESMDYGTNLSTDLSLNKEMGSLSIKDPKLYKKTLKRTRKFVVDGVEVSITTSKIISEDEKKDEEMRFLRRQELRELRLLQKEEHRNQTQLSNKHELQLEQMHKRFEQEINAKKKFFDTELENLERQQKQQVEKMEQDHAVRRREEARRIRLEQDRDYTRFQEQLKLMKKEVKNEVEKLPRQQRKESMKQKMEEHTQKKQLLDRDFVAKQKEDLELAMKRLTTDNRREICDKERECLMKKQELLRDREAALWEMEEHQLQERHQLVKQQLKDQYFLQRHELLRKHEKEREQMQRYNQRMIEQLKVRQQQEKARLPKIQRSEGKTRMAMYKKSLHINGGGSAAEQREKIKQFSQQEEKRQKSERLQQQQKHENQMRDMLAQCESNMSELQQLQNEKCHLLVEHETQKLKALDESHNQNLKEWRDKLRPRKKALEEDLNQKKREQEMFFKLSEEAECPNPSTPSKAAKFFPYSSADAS

In the case of `CNc1cc(Oc2cc(C(=O)Nc3cc(N4CCN(C)CC4)cc(C(F)(F)F)c3)ccc2C)ncn1`, the inhibition in [1] stood at 48.4%.

As to `CCN1CCN(Cc2ccc(NC(=O)c3ccc(C)c(/C=C/c4cnc5[nH]ccc5c4OC)c3)cc2C(F)(F)F)CC1`, the inhibition amounted to 6.4% in test [2]; 20% in [3]; 4.4% in test [4]; 61.8% in [5]; 21.3% in test [6]; 3.9% in test [7]. Further, the inhibition is 34.1% in test [9], 12.8% in test [10], 1.8% in test [11] and -0.5% in test [12]. In addition, the IC50 in test [8] amounted to 469 nM.

Take `CNc1cc(Oc2cc(C(=O)Nc3cc(-n4cnc(C)c4)cc(C(F)(F)F)c3)ccc2C)ncn1`: the inhibition in test [1] was determined as 51.8%.

Turning to `CCN1CCN(Cc2ccc(NC(=O)c3ccc(C)c(Oc4ccnc5[nH]ccc45)c3)cc2C(F)(F)F)CC1`, the inhibition in test [2] worked out at 9.4%; in test [3], 5.8%; in test [4], 15.4%; in [5], 74.7%; in [6], 56.6%; in test [7], 1.8%. Also, the inhibition in [9] is -0.2%; in test [10] it was 14.8%; in test [11], -3.9%; in test [12], -1.6%. Further, the IC50 in [8] was 698 nM.
